Results: ChEMBL document CHEMBL1124408, “3-aminopyridazine derivatives with atypical antidepressant, serotonergic, and dopaminergic activities” (J Med Chem, 1989)

Key:
[1] = tested on: Mus musculus; assay: Ability to modify turning behavior of mice after intraperitoneal administration; assay type: functional; details: ip, read-out: MED
Summary of the method: (§1)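 Female CD1 mice (25-30 g) were lesioned by stereotaxic injection of 6-OHDA (10 μg in 1 μL saline with 1 mg/mL ascorbic acid) into the right striatum under pentobarbitone (60 mg/kg ip). Seven days later, drug in distilled water/gum tragacanth was given ip at multiple doses (7-20 mice/dose). Ipsilateral turns were counted for 2 min starting 30 min post-dose.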

[2] = (§2) Acute toxicity in mice after intraperitoneal administration.; details: mouse, in vivo, ip, LD50
[3] = tested on: Mus musculus; assay: Compound was tested for antidepressant activity against reserpine induced ptosis in mice after intraperitoneal administration.; value ranges from 31-38; assay type: functional; details: ip
Summary of the method: (§3)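 Female CD1 mice (18-22 g) received the drug in distilled water/gum tragacanth ip at multiple doses (7-20 mice/dose), given together with reserpine (2 mg/kg iv). One hour later, palpebral ptosis (half or more of the lid closed) was scored all-or-none. Screening dose was at most 50% of the seizure threshold dose.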

[4] = tested on: Mus musculus; assay: Serotonergic activity was determined by measuring the potentiation of 5-hydroxytryptophan in mice upon ip administration; assay type: functional
Summary of the method: (§4)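 Drug was injected ip in distilled water/gum tragacanth to female CD1 mice (18-22 g) at multiple doses (7-20 mice/dose), 30 min before a threshold dose of L-5-HTP (200 mg/kg ip). Mice were held singly in small cages, and tremor was scored all-or-none over the 20 min after L-5-HTP.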

[5] = tested on: Mus musculus; assay: Compound was tested for antidepressant activity against reserpine induced ptosis in mice after intraperitoneal administration.; value ranges from 5-9; assay type: functional; details: ip; summary of the method: as §3
[6] = tested on: Mus musculus; assay: Compound was tested for antidepressant activity against reserpine induced ptosis in mice after intraperitoneal administration.; value ranges from 11-16; assay type: functional; details: ip; summary of the method: as §3
[7] = tested on: Mus musculus; assay: Serotonergic activity by measuring the potentiation of 5-hydroxy tryptophan in mice upon ip administration; value ranges from 3.8-4.9; assay type: functional; summary of the method: as §4
[8] = tested on: Mus musculus; assay: Compound was tested for antidepressant activity against reserpine induced ptosis in mice after intraperitoneal administration.; value ranges from 4.0-5.7; assay type: functional; details: ip; summary of the method: as §3
[9] = tested on: Mus musculus; assay: Serotonergic activity by measuring the potentiation of 5-hydroxy tryptophan in mice upon ip administration; value ranges from 4.9-6.7; assay type: functional; summary of the method: as §4
[10] = tested on: Mus musculus; assay: Antidepressant activity against reserpine induced ptosis in mice after intraperitoneal administration.; assay type: functional; details: ip; summary of the method: as §3
[11] = tested on: Mus musculus; assay: Compound was tested for antidepressant activity against reserpine induced ptosis in mice after intraperitoneal administration.; value ranges from 5.9-6.7; assay type: functional; details: ip; summary of the method: as §3
[12] = tested on: Mus musculus; assay: Serotonergic activity by measuring the potentiation of 5-hydroxy tryptophan in mice upon ip administration; value ranges from 3.0-4.0; assay type: functional; summary of the method: as §4
[13] = Compound was tested for acute toxicity in mice after intraperitoneal administration; assay type: organism-based; details: mouse, in vivo, ip
Summary of the method: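 Female CD1 mice in groups of 5-10 received drug or vehicle (distilled water with gum tragacanth) ip. LD50 was derived graphically.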

[14] = tested on: Mus musculus; assay: Compound was tested for antidepressant activity against reserpine induced ptosis in mice after intraperitoneal administration.; value ranges from 27-31; assay type: functional; details: ip; summary of the method: as §3
[15] = tested on: Mus musculus; assay: Compound was tested for antidepressant activity against reserpine induced ptosis in mice after intraperitoneal administration.; value ranges from 11-34; assay type: functional; details: ip; summary of the method: as §3
[16] = tested on: Mus musculus; assay: Compound was tested for antidepressant activity against reserpine induced ptosis in mice after intraperitoneal administration.; value ranges from 14-18; assay type: functional; details: ip; summary of the method: as §3
[17] = tested on: Mus musculus; assay: Serotonergic activity by measuring the potentiation of 5-hydroxy tryptophan in mice upon ip administration; value ranges from 1.9-11.7.; assay type: functional; summary of the method: as §4
[18] = tested on: Mus musculus; assay: Compound was tested for antidepressant activity against reserpine induced ptosis in mice after intraperitoneal administration.; value ranges from 1.9-10.7; assay type: functional; details: ip; summary of the method: as §3
[19] = tested on: Mus musculus; assay: Serotonergic activity by measuring the potentiation of 5-hydroxy tryptophan in mice upon ip administration; value ranges from 17-20; assay type: functional; summary of the method: as §4
[20] = tested on: Mus musculus; assay: Compound was tested for antidepressant activity against reserpine induced ptosis in mice after intraperitoneal administration.; value ranges from 16-20; assay type: functional; details: ip; summary of the method: as §3
[21] = tested on: Mus musculus; assay: Compound was tested for antidepressant activity against reserpine induced ptosis in mice after intraperitoneal administration.; value ranges from 24-55; assay type: functional; details: ip; summary of the method: as §3
[22] = tested on: Mus musculus; assay: Compound was tested for antidepressant activity against reserpine induced ptosis in mice after intraperitoneal administration.; value ranges from 9-12; assay type: functional; details: ip; summary of the method: as §3
[23] = tested on: Mus musculus; assay: Serotonergic activity by measuring the potentiation of 5-hydroxy tryptophan in mice upon ip administration; value ranges from 1.4-2.1; assay type: functional; summary of the method: as §4
[24] = tested on: Mus musculus; assay: Compound was tested for antidepressant activity against reserpine induced ptosis in mice after intraperitoneal administration.; value ranges from 3.2-6.3; assay type: functional; details: ip; summary of the method: as §3
[25] = tested on: Mus musculus; assay: Serotonergic activity by measuring the potentiation of 5-hydroxy tryptophan in mice upon ip administration; the value ranges from 3-38; assay type: functional; summary of the method: as §4
[26] = tested on: Mus musculus; assay: Compound was tested for antidepressant activity against reserpine induced ptosis in mice after intraperitoneal administration; 50% activity at this maximal tested dose; assay type: functional; details: ip; summary of the method: as §3
[27] = tested on: Mus musculus; assay: Serotonergic activity by measuring the potentiation of 5-hydroxy tryptophan in mice upon ip administration; value ranges from 19-31; assay type: functional; summary of the method: as §4
[28] = tested on: Mus musculus; assay: as §2; details: in vivo, ip
[29] = tested on: Mus musculus; assay: Compound was tested for antidepressant activity against reserpine induced ptosis in mice after intraperitoneal administration.; value ranges from 4-7; assay type: functional; details: ip; summary of the method: as §3
[30] = tested on: Mus musculus; assay: Compound was tested for antidepressant activity against reserpine induced ptosis in mice after intraperitoneal administration.; value ranges from 5.9-7.3; assay type: functional; details: ip; summary of the method: as §3
[31] = tested on: Mus musculus; assay: Serotonergic activity by measuring the potentiation of 5-hydroxy tryptophan in mice upon ip administration; value ranges from 4.4-5.7; assay type: functional; summary of the method: as §4
[32] = tested on: Mus musculus; assay: Compound was tested for antidepressant activity against reserpine induced ptosis in mice after intraperitoneal administration; value ranges from 1.8-4.1; assay type: functional; details: ip; summary of the method: as §3
[33] = tested on: Mus musculus; assay: Serotonergic activity by measuring the potentiation of 5-hydroxy tryptophan in mice upon ip administration; value ranges from 3-7.9.; assay type: functional; summary of the method: as §4
[34] = tested on: Mus musculus; assay: Compound was tested for antidepressant activity against reserpine induced ptosis in mice after intraperitoneal administration.; value ranges from 2.2-2.4; assay type: functional; details: ip; summary of the method: as §3
[35] = tested on: Mus musculus; assay: Ability to modify turning behavior of mice after intraperitoneal administration.; assay type: functional; details: ip, read-out: MED; summary of the method: as §1
[36] = tested on: Mus musculus; assay: Compound was tested for antidepressant activity against reserpine induced ptosis in mice after intraperitoneal administration.; value ranges from 0.13-0.22; assay type: functional; details: ip; summary of the method: as §3

Row | Structure (SMILES) | minimal effective dose [1] | LD50 [2] | ED50 [4] | other results
1 | Cc1cc(-c2ccccc2)nnc1NC(C)CN (configuration not stated) | 2 mg/kg | > 200 mg/kg | > 30 mg/kg | ED50 [3]: 34 mg/kg
2 | COc1cccc(-c2cc(C)c(NCCN3CCOCC3)nn2)c1 | 0.5 mg/kg | 18 mg/kg | > 5 mg/kg | ED50 [5]: 6 mg/kg
3 | Cc1cc(-c2ccccc2)nnc1NCC(C)N1CCOCC1 (configuration not stated) | 2 mg/kg | 54 mg/kg | > 15 mg/kg | ED50 [6]: 13 mg/kg
4 | Cc1cc(-c2cccs2)nnc1NCCN1CCOCC1 | > 10 mg/kg | 59 mg/kg | – | ED50 [7]: 4.2 mg/kg; ED50 [8]: 4.8 mg/kg
5 | Cc1cc(-c2ccc(Cl)cc2)nnc1NCCN1CCOCC1 | > 2 mg/kg | 62 mg/kg | – | ED50 [9]: 5.8 mg/kg; ED50 [10]: > 10 mg/kg
6 | c1ccc(-c2ccc(NCCN3CCOCC3)nn2)cc1 | 0.5 mg/kg | 250 mg/kg | – | ED50 [11]: 6 mg/kg; ED50 [12]: 3.7 mg/kg
7 | Cc1cc(-c2ccccc2)nnc1NCCCN1CCOCC1 | 2 mg/kg | – | > 25 mg/kg | LD50 [13]: 66 mg/kg; ED50 [10]: > 30 mg/kg
8 | Cc1cc(-c2ccccc2)nnc1NCCN(C)C | 10 mg/kg | 118 mg/kg | > 30 mg/kg | ED50 [14]: 29 mg/kg
9 | Cc1cc(-c2ccccc2)nnc1NCCN1CCOCC1C (configuration not stated) | > 2 mg/kg | 110 mg/kg | 30 mg/kg | ED50 [15]: 20 mg/kg
10 | Cc1cc(-c2ccccc2)nnc1NCCN | 0.5 mg/kg | 300 mg/kg | > 30 mg/kg | ED50 [16]: 16 mg/kg
11 | Cc1cc(-c2ccc(F)cc2)nnc1NCCN1CCOCC1 | 2 mg/kg | 45 mg/kg | – | ED50 [17]: 4.7 mg/kg; ED50 [18]: 4.5 mg/kg
12 | Br.Br.Cc1cc(-c2ccccc2O)nnc1NCCN1CCOCC1 | 0.1 mg/kg | > 200 mg/kg | – | ED50 [19]: 17 mg/kg; ED50 [20]: 16 mg/kg
13 | CNCCNc1nnc(-c2ccccc2)cc1C | 2 mg/kg | > 200 mg/kg | ≥ 30 mg/kg | ED50 [21]: 36 mg/kg
14 | Cc1cc(-c2ccsc2)nnc1NCCN1CCOCC1 | > 10 mg/kg | 72 mg/kg | – | ED50 [22]: 10 mg/kg; ED50 [23]: 1.7 mg/kg
15 | Cc1cc(C2CCCCC2)nnc1NCCN1CCOCC1 | > 10 mg/kg | 43 mg/kg | – | ED50 [24]: 4.5 mg/kg; ED50 [25]: 16 mg/kg
16 | Cc1cccc(-c2cc(C)c(NCCN3CCOCC3)nn2)c1 | > 2 mg/kg | 23 mg/kg | > 10 mg/kg | ED50 [26]: 10 mg/kg
17 | Cc1cc(-c2ccccc2)nnc1NCCN1CCOCC1.Cl | – | – | – | ED50 [27]: 24 mg/kg; LD50 [28]: 63 mg/kg; ED50 [29]: 5 mg/kg
18 | N#Cc1cc(-c2ccccc2)nnc1NCCN1CCOCC1 [BAZINAPRINE] | 0.1 mg/kg | – | – | ED50 [30]: 6.6 mg/kg; ED50 [31]: 5 mg/kg
19 | CN(C)CCCN1c2ccccc2CCc2ccc(Cl)cc21 [CLOMIPRAMINE] | – | – | – | ED50 [32]: 3.3 mg/kg; ED50 [33]: 4.8 mg/kg
20 | CN(C)CCCN1c2ccccc2CCc2ccccc21 [IMIPRAMINE] | > 20 mg/kg | – | > 30 mg/kg | ED50 [34]: 2.3 mg/kg
21 | Br.Br.Cc1cc(-c2ccc(O)cc2)nnc1NCCN1CCOCC1 [MOXIRAPRINE DIBROMIDE] | 0.1 mg/kg | > 300 mg/kg | > 100 mg/kg | ED50 [10]: > 40 mg/kg
22 | CN1Cc2c(N)cccc2C(c2ccccc2)C1 (configuration not stated) [NOMIFENSINE] | – | – | > 30 mg/kg | minimal effective dose [35]: 5 mg/kg; ED50 [36]: 0.17 mg/kg
